# Results gathered from unrelated publications.
# Compare with care: the assays were run in different laboratories.
# Organism: Candida albicans
# Effect on: microbial growth
Compound,method,strain,concentration,time,measurement,value
Cc1nn(-c2ccccc2)c2c1C(c1ccc(O)cc1)N(C(=O)c1ccncc1)N2 (centres unmarked),,MTCC183,,,MIC,64 µg/mL
COC1=CC(=O)c2ccccc2C1=O,broth dilution,ATCC60193,,24 h,MIC,25 µg/mL
N#Cc1c(-c2ccc(Cl)cc2Cl)c(C(N)=O)c(N)n(N)c1=O,well diffusion,ATCC10231,500 µg/mL,,inhibition zone,9 mm
O=C(C=Cc1ccc(O)c(O)c1)OCCc1ccccc1,broth dilution,SC5314,,,MIC,8 µg/mL
Cc1nn(-c2ccccc2)c2c1C(c1ccc(Cl)cc1)N(C(=O)c1ccncc1)N2 (centres unmarked),,MTCC183,,,MIC,0.25 µg/mL
O=C(C=Cc1ccc(O)c(O)c1)Oc1ccccc1,broth dilution,SC5314,,,MIC,32 µg/mL
Cc1nn(-c2ccccc2)c2c1C(c1ccc([N+](=O)[O-])cc1)N(C(=O)c1ccncc1)N2 (centres unmarked),,MTCC183,,,MIC,> 100 µg/mL
OC(Cn1cncn1)(Cn1cncn1)c1ccc(F)cc1F,broth dilution,SC5314,,48 h,MIC50,0.8 µM
CC(C)NCC(COc1cccc2ccccc12)OC(=O)C=Cc1ccc(O)c(O)c1 (centres unmarked),broth dilution,SC5314,,,MIC,16 µg/mL
Cc1c(C(N)=O)c(N)n(N)c(=O)c1C#N,well diffusion,ATCC10231,500 µg/mL,,inhibition zone,12 mm
Cc1nn(-c2ccccc2)c2c1C(c1ccc(N(C)C)cc1)N(C(=O)c1ccncc1)N2 (centres unmarked),,MTCC183,,,MIC,32 µg/mL
N#Cc1c(-c2ccc(OCc3ccccc3)cc2)c(C(N)=S)c(N)n(N)c1=O,well diffusion,ATCC10231,500 µg/mL,,inhibition zone,10 mm
Nc1ccccc1OC(=O)C=Cc1ccc(O)c(O)c1,broth dilution,SC5314,,,MIC,8 µg/mL
Cc1c(C(N)=S)c(N)n(N)c(=O)c1C#N,well diffusion,ATCC10231,500 µg/mL,,inhibition zone,19 mm
Cc1nn(-c2ccccc2)c2c1C(c1ccco1)N(C(=O)c1ccncc1)N2 (centres unmarked),,MTCC183,,,MIC,> 100 µg/mL
CN(C)c1ccc(-c2c(C(N)=O)c(N)n(N)c(=O)c2C#N)cc1,well diffusion,ATCC10231,500 µg/mL,,inhibition zone,12 mm
CC1CCC(C(C)C)C(OC(=O)C=Cc2ccc(O)c(O)c2)C1 (centres unmarked),broth dilution,SC5314,,,MIC,8 µg/mL
